Screening data as filed in PubChem.
GRIN3A LBD mod – NR3A (human) ligand-binding domain modulation. hit rate 2.5% among 340,000. NR3A LBD differential scanning fluorimetry, Tm shift; 0% = protein alone, 100% = glycine-bound protein. AID 1259313. Tm shift relative to glycine control, % at 25 µM;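 active means melting temperature shift of at least 10% of the positive control shift, at one fixed dose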
PAFAH1B3 FP inh – inhibitors of human PAFAH1B3. Q15102. recombinant PAFAH1B3, FP-rhodamine probe, fluorescence polarization. inhibition, % at 3.39 µM. hit rate 0.28% among 340,000. AID 492972;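 active means inhibition above the screen-wide average of all tested compounds plus 3 SD, cut at about 25% in these data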;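 further: 0% = enzyme with DMSO only and 100% = wells lacking PAFAH1B3 protein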
PAFAH1B2 FP inh – PAFAH1B2 (human) inhibition; recombinant PAFAH1B2, FP-rhodamine activity probe, fluorescence polarization; inhibition, % at 3.39 µM; hit rate 1.2% among 340,000; AID 492953;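 active means inhibition above the mean of all tested compounds plus 3 SD, cut at about 24% in these data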;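 further: 0% = enzyme with DMSO and 100% = wells lacking PAFAH1B2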
Target sequence (P68402 whole entry, looked up): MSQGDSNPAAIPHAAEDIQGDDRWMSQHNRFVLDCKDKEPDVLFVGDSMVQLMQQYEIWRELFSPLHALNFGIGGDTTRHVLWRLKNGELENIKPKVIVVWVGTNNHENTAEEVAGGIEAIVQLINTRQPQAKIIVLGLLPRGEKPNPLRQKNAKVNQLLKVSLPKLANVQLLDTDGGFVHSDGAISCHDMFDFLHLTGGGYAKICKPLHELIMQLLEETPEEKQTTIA
UCH37 DUB inh – blocks the human deubiquitinase UCH37; Q9Y5K5; purified proteasome/UCH37, Ub-AMC cleavage fluorescence; inhibition, % (test concentration not listed); hit rate 0.33% among 330,000; AID 588478;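 active means mean inhibition over replicate wells above about 20%, limit read from the data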;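 further: 0% = compound-free wells with enzyme and 100% = wells lacking proteasome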
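system = Proteasome-associated human UCH37 deubiquitinase | amount = 0.15 nM proteasome as dispensed | medium = pH 7.4 Tris-HCl (50 mM) with ovalbumin, ATP-MgCl2, DTT | incubation = 30 min preincubation with enzyme, 25 min cleavage at room temperature | detection = AMC fluorescence 355/460 nm | read-out basis = percent inhibition | controls = no-proteasome and no-compound wells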
PAFAH2 FP inh – inhibitors of human PAFAH2. recombinant PAFAH2, FP-rhodamine activity probe, fluorescence polarization. inhibition, % at 3.39 µM. Q99487. hit rate 0.99% among 340,000. AID 492956;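 active means inhibition above the mean over all tested compounds plus 3 SD, cut at about 30% in these data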;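 further: inhibitors block probe labeling of enzyme so polarization drops; 0% = enzyme with DMSO and 100% = wells lacking PAFAH2 protein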
pPAFAH inh – pPAFAH (human) enzyme inhibition; Q13093; recombinant pPAFAH, FP-rhodamine probe fluorescence polarization; inhibition, % at 3.39 µM; hit rate 1.5% among 330,000; AID 463082;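 active means inhibition above the mean inhibition across the screen plus 3 SD, cut at about 25% in these data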;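 further: inhibitors block binding of the rhodamine activity-based probe so polarization drops; 0% = enzyme with DMSO and 100% = wells lacking pPAFAH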
Target sequence (Q13093 whole entry, looked up): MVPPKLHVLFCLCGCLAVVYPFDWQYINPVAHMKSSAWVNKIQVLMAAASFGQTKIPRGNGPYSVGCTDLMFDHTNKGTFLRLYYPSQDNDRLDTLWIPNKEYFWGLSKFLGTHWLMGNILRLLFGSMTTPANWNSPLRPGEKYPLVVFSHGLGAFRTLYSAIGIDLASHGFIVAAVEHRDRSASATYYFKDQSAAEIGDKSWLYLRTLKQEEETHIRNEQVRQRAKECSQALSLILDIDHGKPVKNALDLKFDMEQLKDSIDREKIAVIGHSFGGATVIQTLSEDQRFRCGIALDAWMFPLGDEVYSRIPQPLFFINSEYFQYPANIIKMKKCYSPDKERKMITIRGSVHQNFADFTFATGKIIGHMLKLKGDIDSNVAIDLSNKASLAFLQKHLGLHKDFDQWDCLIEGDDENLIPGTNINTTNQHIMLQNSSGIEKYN
* hit, by the source's call; ! = not confirmed by another sample. This is a sample that favours compounds with a hit; in the whole collection about 4.8% have one here.

What do the screens show for `CC(C)N(Cc1ccccc1)C(=O)CN1C(=O)NC(Cc2ccccc2)(c2ccccc2)C1=O` (centres undefined)?
GRIN3A LBD mod: -1.7; PAFAH1B3 FP inh: 6.8; PAFAH1B2 FP inh: 26.0*; UCH37 DUB inh: 0.3; PAFAH2 FP inh: -8.3; pPAFAH inh: 4.6

What do the screens show for `O=C(NCc1csc2ccccc12)Nc1cc(Cl)cc(Cl)c1`?
GRIN3A LBD mod: 21.2*; PAFAH1B3 FP inh: 8.1; PAFAH1B2 FP inh: 1.2; UCH37 DUB inh: 3.6; PAFAH2 FP inh: -9.7; pPAFAH inh: -12.0

What do the screens show for `CCC(=O)Nc1cccc(-c2cn3cccc(C)c3n2)c1`?
GRIN3A LBD mod: 15.2*; UCH37 DUB inh: -8.6; pPAFAH inh: 1.4

How did COc1ccc(/C(N)=N/OC(=O)Cc2cccs2)cc1 do in these assays?
GRIN3A LBD mod: 10.6*; PAFAH1B3 FP inh: 5.5; PAFAH1B2 FP inh: 4.3; UCH37 DUB inh: -1.3; PAFAH2 FP inh: -7.4; pPAFAH inh: 0.7

What do the screens show for `CCOc1ccc(C=NNC(=O)c2ccc(CSc3nc4ccccc4[nH]3)cc2)cc1`?
UCH37 DUB inh: -1.3

Results for CN(C)S(=O)(=O)c1ccc(C(=O)NNc2nc(-c3ccccc3)c3cc(Br)ccc3n2)cc1 ?
GRIN3A LBD mod: -4.6; PAFAH1B3 FP inh: 3.8; PAFAH1B2 FP inh: 2.6; UCH37 DUB inh: 1.2; PAFAH2 FP inh: -2.4; pPAFAH inh: 30.4*

How did O=C(NC(Cc1ccccc1)C(=O)O)OCc1ccccc1 (centres undefined) do in these assays?
GRIN3A LBD mod: 3.3; PAFAH1B3 FP inh: 0.8; PAFAH1B2 FP inh: 0.7; UCH37 DUB inh: 2.9; PAFAH2 FP inh: -6.8; pPAFAH inh: 7.3

Results for O=C(O)c1ccc(CSCc2ccccc2Cl)o1 ?
GRIN3A LBD mod: 0.2; PAFAH1B3 FP inh: 13.5; PAFAH1B2 FP inh: 30.2*; UCH37 DUB inh: 5.1; PAFAH2 FP inh: -1.1; pPAFAH inh: 3.6

How did CC(=NNc1nc2ccccc2s1)c1cccs1 do in these assays?
UCH37 DUB inh: 3.2

Results for O=[N+]([O-])c1ccc(NN=Cc2c[nH]c3ccccc23)cc1 ?
UCH37 DUB inh: 8.6

What do the screens show for `Nc1nnc(-c2ccc(Cl)cc2Cl)s1`?
GRIN3A LBD mod: 12.1*; PAFAH1B3 FP inh: 7.3; PAFAH1B2 FP inh: 1.8; UCH37 DUB inh: -4.5; PAFAH2 FP inh: 1.1; pPAFAH inh: 1.7

Results for COc1ccc(C(C)=NNC(=O)c2ccc3c(c2)OCO3)cc1OC ?
UCH37 DUB inh: 5.1

Results for O=C(NCCc1ccc(Cl)cc1)Nc1ccc(Cl)cc1 ?
GRIN3A LBD mod: 20.1*; PAFAH1B3 FP inh: 1.1; PAFAH1B2 FP inh: 9.3; UCH37 DUB inh: 5.2; PAFAH2 FP inh: 2.7; pPAFAH inh: 2.6

How did CC1=NN(c2ccccc2)C(=O)/C1=C/c1ccc[nH]1 do in these assays?
GRIN3A LBD mod: 17.2*; PAFAH1B3 FP inh: 2.9; PAFAH1B2 FP inh: 1.2; UCH37 DUB inh: 9.2; PAFAH2 FP inh: 6.5; pPAFAH inh: 4.4

How did CCCC(=NCc1ccccc1)C1=C(O)C(C(=O)OC)C(C)(C)CC1=O (centres undefined) do in these assays?
GRIN3A LBD mod: 1.3; PAFAH1B3 FP inh: 4.5; PAFAH1B2 FP inh: 2.2; UCH37 DUB inh: 5.3; PAFAH2 FP inh: 2.3; pPAFAH inh: -1.9

What do the screens show for `CCCC(=NNC(=O)c1ccccc1Cl)c1ccccc1`?
UCH37 DUB inh: 6.5

How did CCOC(=O)c1ccc(NC(=O)CSc2nnc(CNc3ccc(C)cc3)n2C)cc1 do in these assays?
GRIN3A LBD mod: -2.7; PAFAH1B3 FP inh: 4.0; PAFAH1B2 FP inh: 8.5; UCH37 DUB inh: 2.4; PAFAH2 FP inh: 8.6; pPAFAH inh: -0.4

What do the screens show for `Nc1nonc1-n1nnc(C(=O)N/N=C/c2cc(Br)cs2)c1-c1ccccc1`?
GRIN3A LBD mod: 14.8*; PAFAH1B3 FP inh: 4.2; PAFAH1B2 FP inh: 2.0; PAFAH2 FP inh: -7.6; pPAFAH inh: -3.6

How did CCN1CCN(C(=O)c2ccc(COc3cccc(Cl)c3)o2)CC1 do in these assays?
GRIN3A LBD mod: -0.4; PAFAH1B3 FP inh: 3.9; PAFAH1B2 FP inh: 7.1; UCH37 DUB inh: 2.6; PAFAH2 FP inh: 5.3; pPAFAH inh: 5.2

How did Cc1cc(Cl)ccc1OCc1cn2cccnc2n1 do in these assays?
GRIN3A LBD mod: -1.6; PAFAH1B3 FP inh: 2.0; PAFAH1B2 FP inh: 5.9; UCH37 DUB inh: -3.7; PAFAH2 FP inh: -1.5; pPAFAH inh: 6.1

How did COC(=O)c1scc(C)c1NN=C(C)c1ccc(F)cc1 do in these assays?
UCH37 DUB inh: -12.6

Results for O=CN(/C=C1\Sc2ccccc2C1=O)Cc1ccccc1 ?
GRIN3A LBD mod: 22.2*; PAFAH1B3 FP inh: -0.2; PAFAH1B2 FP inh: 6.2; UCH37 DUB inh: 2.4; PAFAH2 FP inh: 6.0; pPAFAH inh: 2.7

What do the screens show for `O=C1C(=O)N2C(=C1C(=O)N1CCCCCC1)c1ccccc1CC21CCCC1`?
GRIN3A LBD mod: 1.7; PAFAH1B3 FP inh: 5.8; PAFAH1B2 FP inh: 56.9*; UCH37 DUB inh: 9.6; PAFAH2 FP inh: 3.3; pPAFAH inh: 0.2

How did CCCCCCCCn1c(=O)c(C(=O)OCC)c(O)c2ccccc21 do in these assays?
GRIN3A LBD mod: 2.0; PAFAH1B3 FP inh: 9.1; PAFAH1B2 FP inh: 24.3*; UCH37 DUB inh: 3.3; PAFAH2 FP inh: 2.0; pPAFAH inh: 4.7

How did O=C(O)c1cccc(Nc2nc3ccccc3nc2NS(=O)(=O)c2cccs2)c1 do in these assays?
GRIN3A LBD mod: -2.9; PAFAH1B3 FP inh: 6.3; PAFAH1B2 FP inh: 4.0; UCH37 DUB inh: 13.2; PAFAH2 FP inh: 12.5; pPAFAH inh: 4.7

How did O=C(Nc1ccc(Cl)c(Cl)c1)c1cccc(S(=O)(=O)NCc2cccnc2)c1 do in these assays?
GRIN3A LBD mod: 10.6*; PAFAH1B3 FP inh: -51.2; PAFAH1B2 FP inh: -21.3; UCH37 DUB inh: 1.9; PAFAH2 FP inh: -57.6; pPAFAH inh: -14.9

How did COC(=O)c1ccc(/C=C/C(=O)OCC(=O)Nc2ncc(Cl)cc2Cl)cc1 do in these assays?
GRIN3A LBD mod: -1.8; PAFAH1B3 FP inh: 4.0; PAFAH1B2 FP inh: 6.3; UCH37 DUB inh: 1.1; PAFAH2 FP inh: 28.8; pPAFAH inh: -2.9

Results for CN(C)c1ccc2c(c1)C(=NO)c1ccccc1-2 ?
GRIN3A LBD mod: -23.7; PAFAH1B3 FP inh: 7.4; PAFAH1B2 FP inh: 4.2; PAFAH2 FP inh: -0.3

Results for O=C(C1=NN[C@@H]2C(=O)N(c3cccc(C(F)(F)F)c3)C(=O)[C@H]12)C(c1ccccc1)c1ccccc1 ?
GRIN3A LBD mod: 15.5*; PAFAH1B3 FP inh: 0.7; PAFAH1B2 FP inh: 18.6; UCH37 DUB inh: 4.6; PAFAH2 FP inh: -6.3; pPAFAH inh: 3.0

How did COc1cc2c(cc1NC(=O)CSc1ccccc1)oc1ccccc12 do in these assays?
GRIN3A LBD mod: 35.0*; PAFAH1B3 FP inh: 2.6; PAFAH1B2 FP inh: -3.9; UCH37 DUB inh: 3.7; PAFAH2 FP inh: -3.5; pPAFAH inh: 3.2

What do the screens show for `CCCCn1c(NC(=O)c2ccc(F)cc2)c(C#N)c2nc3ccccc3nc21`?
pPAFAH inh: 9.1

Results for CN(CC(=O)Nc1ccc(F)cc1)C(=O)c1cn(-c2ccccc2)nc1-c1cccs1 ?
GRIN3A LBD mod: 23.6*; PAFAH1B3 FP inh: -1.6; PAFAH1B2 FP inh: 8.3; UCH37 DUB inh: 1.4; PAFAH2 FP inh: 3.0; pPAFAH inh: -2.3

Results for N#Cc1ccc(C=NNC(=O)CCc2ccc(S(=O)(=O)N3CCOCC3)cc2)cc1 ?
UCH37 DUB inh: 0.1
